Measurements published in ChEMBL document CHEMBL5724801, “EUbOPEN Chemogenomics Library - Multiplex” (2024).
Several values for one entry are separate records, joined by “and”; a condition that tells them apart may be missing. Equal values may be shown once.

Tested on: Fibroblast
Experiment: Multiplex assay against human fibroblast
Assay type: toxicity, cell-based
Summary of the method: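 Live cells carried four stains from seeding: Hoechst33342, BioTracker Green Microtubule Cytoskeleton Dye, MitoTracker Red and Annexin V Alexa Fluor 680. They were imaged on a CQ1 microscope at 37°C and 5% CO2 after compound addition. Using CellPathfinder machine-learning gating, cells were split into Hoechst high-intensity objects or normal cells, normal cells into healthy, pyknosed or fragmented nuclei, and pyknosed cells into mitotic or apoptotic; tubulin, mitochondrial-mass and membrane-permeability phenotypes are per cents of healthy-nucleus cells.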

[1] = 12 h, 1 µM, compound concentration 1 uM
[2] = 12 h, 10 µM, compound concentration 10 uM
[3] = 24 h, 1 µM, compound concentration 1 uM
[4] = 24 h, 10 µM, compound concentration 10 uM
[5] = 48 h, 1 µM, compound concentration 1 uM
[6] = 48 h, 10 µM, compound concentration 10 uM

O=C(O)c1cc2ccccc2c(Cc2c(O)c(C(=O)O)cc3ccccc23)c1O [PAMOIC ACID]
Population Apoptotic (%) [1]: 54% and 32% | Population Fragmented Nuclei (%) [1]: 10% and 23% | Population Healthy Nuclei (%) [1]: 81% and 56% | Population Hoechst High Intensity Objects (%) [1]: 2% and 6% | Population Membrane Permeable-Phenotype (%) [1]: 0% and 6% | Population Mitochondria Different-Phenotype (%) [1]: 2% and 8% | Population Mitotic Cells (%) [1]: 45% and 67% | Population Normal (%) [1]: 97% and 93% | Population Pyknosed Nuclei (%) [1]: 7% and 19% | Population Tubulin-Different-Phenotype (%) [1]: 20% and 34% | Total Cell Count [1]: 147 and 154 | Population Apoptotic (%) [2]: 40% and 37% | Population Healthy Nuclei (%) [2]: 80% and 51% | Population Hoechst High Intensity Objects (%) [2]: 4% | Population Membrane Permeable-Phenotype (%) [2]: 1% and 3% | Population Mitochondria Different-Phenotype (%) [2]: 5% and 3% | Population Mitotic Cells (%) [2]: 60% and 62% | Population Normal (%) [2]: 95% | Population Pyknosed Nuclei (%) [2]: 11% and 24% | Population Tubulin-Different-Phenotype (%) [2]: 23% and 51% | Total Cell Count [2]: 132 and 156 | Population Apoptotic (%) [3]: 33% and 32% | Population Fragmented Nuclei (%) [3]: 10% and 23% | Population Healthy Nuclei (%) [3]: 86% and 58% | Population Hoechst High Intensity Objects (%) [3]: 3% and 6% | Population Membrane Permeable-Phenotype (%) [3]: 0% and 9% | Population Mitochondria Different-Phenotype (%) [3]: 2% and 11% | Population Mitotic Cells (%) [3]: 66% and 68% | Population Normal (%) [3]: 96% and 93% | Population Tubulin-Different-Phenotype (%) [3]: 17% and 39% | Total Cell Count [3]: 156 and 147 | Population Apoptotic (%) [4]: 50% and 40% | Population Healthy Nuclei (%) [4]: 77% and 52% | Population Hoechst High Intensity Objects (%) [4]: 2% and 5% | Population Membrane Permeable-Phenotype (%) [4]: 1% and 3% | Population Mitochondria Different-Phenotype (%) [4]: 1% and 5% | Population Mitotic Cells (%) [4]: 50% and 59% | Population Normal (%) [4]: 97% and 94% | Population Pyknosed Nuclei (%) [4]: 13% | Population Tubulin-Different-Phenotype (%) [4]: 20% and 39% | Total Cell Count [4]: 138 and 170 | Population Apoptotic (%) [5]: 25% and 38% | Population Fragmented Nuclei (%) [5]: 12% and 23% | Population Healthy Nuclei (%) [5]: 79% and 58% | Population Hoechst High Intensity Objects (%) [5]: 4% and 3% | Population Membrane Permeable-Phenotype (%) [5]: 0% and 9% | Population Mitochondria Different-Phenotype (%) [5]: 2% and 8% | Population Mitotic Cells (%) [5]: 75% and 61% | Population Normal (%) [5]: 95% and 96% | Population Pyknosed Nuclei (%) [5]: 8% and 17% | Population Tubulin-Different-Phenotype (%) [5]: 23% and 44% | Total Cell Count [5]: 155 and 152 | Population Apoptotic (%) [6]: 50% and 60% | Population Fragmented Nuclei (%) [6]: 19% and 32% | Population Healthy Nuclei (%) [6]: 72% and 60% | Population Hoechst High Intensity Objects (%) [6]: 5% and 3% | Population Membrane Permeable-Phenotype (%) [6]: 2% and 3% | Population Mitochondria Different-Phenotype (%) [6]: 5% and 1% | Population Mitotic Cells (%) [6]: 50% and 40% | Population Normal (%) [6]: 94% and 96% | Population Pyknosed Nuclei (%) [6]: 7% and 6% | Population Tubulin-Different-Phenotype (%) [6]: 29% and 28% | Total Cell Count [6]: 136 and 156
